This passage reports yeast fitness results from the RNAGym collection of RNA variant scans (doi:10.1126/science.aae0568).

Fewer inactive variants are shown than the library holds. Bounds are passed on as bounds.

To fix the notation:
B1: tRNA (parent)
chain: GUUCCGUUGGCGUAAUGGUAACGCGUCUCCCUCCUAAGGAGAAGACUGCGGGUUCGAGUCCCGUACGGAACG

The variants in the data set derive from B1. The experiment in a line: yeast fitness relative to wild type (ratio to wild type); higher = fitter; tRNA-Arg(CCU), competitive growth, 37 C, YPD. In short, it runs like this:
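For this measurement, the tRNA-Arg(CCU) gene was varied by chemical synthesis at a 3% per-site mutation rate across 69 sites, and each variant was placed at the native genomic locus in Saccharomyces cerevisiae. The pooled strains went through a 24-hour competition in YPD at 37°C in six parallel replicates, with amplicons from start and end populations read by 100-nucleotide paired-end sequencing. Darwinian fitness relative to wild type followed from the change in each genotype's frequency. Genotypes needed ≥ 100 starting reads, and estimates < 0.5 were set to 0.5.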
Turning to GUUCCGUUGGCGUAAUGGUAACGCGUCUCCCUCCUAAGGAGAUGACUUCGGGUUCGAGUCCCGUACGGAACG [A43U G48U], the yeast fitness amounted to 0.77.

Turning to GUUCCGUUGGCGUAAUGGUAACGCGUCUCCCUCCUAAGGAGAUGACUACGGGUUCGAGUCCCGUACGGAACG [A43U G48A], the yeast fitness came to 1.01.

As to GUUCCGUUGGCGUAAUGGUAACGCGUCUCCCUCCUAAGGAGAUGACUGCGGGUUAGAGUCCCGUACGGAACG [A43U C55A], the yeast fitness worked out at 0.613.

For the variant GUUCCGUUGGCGUAAUGGUAACGCGUCUCCCUCCUAAGGAGAUGACUGCGGGUUUGAGUCCCGUACGGAACG [A43U C55U], the yeast fitness turned out to be 0.768.

Consider GUUCCGUUGGCGUAAUGGUAACGCGUCUCCCUCCUAAGGAGAAAACUGCGGGUUCAAGACCCGUACGGAACG [G44A G56A U59A], for which the yeast fitness is 0.575.

Turning to GUUCCGUUGGCGUAAUGGUAACGCGUCUCCCUCCUAAGGAGAUGACUGCGGAUUCGAGUCCCGUACGGAACG [A43U G52A], the yeast fitness turned out to be 0.663.

Regarding GUUCCGUUGGCGUAAUGGUAACGCGUCUCCCUCCUAAGGAGAUGACUGCGGCUUCGAGUCCCGUACGGAACG [A43U G52C], the yeast fitness was determined as 0.6.

Regarding GUUCCGUUGGCGUAAUGGUAACGCGUCUCCCUCCUAAGGAGAUGACUGCGGGUUCGAGUUCCGUACCGAACG [A43U C60U G67C], the yeast fitness came to 0.636.

For GUUCCGUUGGCGUAAUGGUAACGCGUCUCCCUCCUAAGGAGAAACCUGUGGGUUCGAGUCGCGUACGGAACG [G44A A45C C49U C61G], the yeast fitness was not above 0.5.

For GUUCCGUUGGCGUAAUGGUAACGCGUCUCCCUCCUAAGGAGAAAACUGCGCGUUCGAGUCCCGUACGGAACG [G44A G51C], the yeast fitness was 0.572.

Consider GUUCCGUUGGCGUAAUGGUAACGCGUCUCCCUCCUAAGGAGAUGACUGAGGGUUCGAGUCCCGUACGGAACG [A43U C49A], for which the yeast fitness was 0.756.

On to GUUCCGUUGGCGUAAUGGUAACGCGUCUCCCUCCUAAGGAGAUGACUGUGGGUUCGAGUCCCGUACGGAACG [A43U C49U], for which the yeast fitness was determined as 1.09.

As for GUUCCGUUGGCGUAAUGGUAACGCGUCUCCCUCCUAAGGAGAUGACUCCGGGUUCGAGUACCGAACGGAACG [A43U G48C C60A U64A], the yeast fitness is not above 0.5.

Turning to GUUCCGUUGGCGUAAUGGUAACGCGUCUCCCUCCUAAGGAGAAAGCUGCGCGUUCGAGUCCCGUAUGGCACG [G44A A45G G51C C66U A69C], the yeast fitness amounted to 0.576.

Turning to GUUCCGUUGGCGUAAUGGUAACGCGUCUCCCUCCUAAGGAGAAAACUGCGGGUUCGAAUCCCGUACGGAACG [G44A G58A], the yeast fitness is 0.955.

As for GUUCCGUUGGCGUAAUGGUAACGCGUCUCCCUCCUAAGGAGAAAACUGCGGGUUCGACUCCCGUACGGAACG [G44A G58C], the yeast fitness amounted to 0.911.

For GUUCCGUUGGCGUAAUGGUAACGCGUCUCCCUCCUAAGGAGAUGACUGCGGGUUCGAGUCCCAUACGGAACG [A43U G63A], the yeast fitness was determined as 0.895.

For the variant GUUCCGUUGGCGUAAUGGUAACGCGUCUCCCUCCUAAGGAGAUGACUGCGGGUUCGACUCCCGUACGGAACG [A43U G58C], the yeast fitness was found to be 0.892.

For the variant GUUCCGUUGGCGUAAUGGUAACGCGUCUCCCUCCUAAGGAGAAAACUGCGGGUUUGAGUCCCAUACGGAACG [G44A C55U G63A], the yeast fitness is not above 0.5.

In the case of GUUCCGUUGGCGUAAUGGUAACGCGUCUCCCUCCUAAGGAGAAAACUGCGGGUUGGAGUCCCGUACGGAACG [G44A C55G], the yeast fitness is 0.558.

Take GUUCCGUUGGCGUAAUGGUAACGCGUCUCCCUCCUAAGGAGAUGACUGCGGGUUCGAGACCCGUACGGAACG [A43U U59A]: the yeast fitness stood at 0.807.

Regarding GUUCCGUUGGCGUAAUGGUAACGCGUCUCCCUCCUAAGGAGAUGACAGCGGGUUCGAGUCCCGUACGGAACG [A43U U47A], the yeast fitness is 0.799.

For the variant GUUCCGUUGGCGUAAUGGUAACGCGUCUCCCUCCUAAGGAGAUGACUACGGGUUCGAGUCGCGUACGGAACG [A43U G48A C61G], the yeast fitness was not above 0.5.

GUUCCGUUGGCGUAAUGGUAACGCGUCUCCCUCCUAAGGAGAUGACUCCGGGUUUGAGUCCCGUACGGAACG [A43U G48C C55U]: the yeast fitness is not above 0.5.

Consider GUUCCGUUGGCGUAAUGGUAACGCGUCUCCCUCCUAAGGAGAAAUCUGCGGGUUCGAGUCCCGUACGGAACG [G44A A45U], for which the yeast fitness was 0.885.

Turning to GUUCCGUUGGCGUAAUGGUAACGCGUCUCCCUCCUAAGGAGAUGACUACGGGUUCGAGUCGCGUACGGACCG [A43U G48A C61G A70C], the yeast fitness is not above 0.5.

As for GUUCCGUUGGCGUAAUGGUAACGCGUCUCCCUCCUAAGGAGAAAACUGCGGGUUCGAGUCCCGUACGGUACG [G44A A69U], the yeast fitness was 1.06.

Regarding GUUCCGUUGGCGUAAUGGUAACGCGUCUCCCUCCUAAGGAGAAAACUGCGGGUUCCAGUCCUGUACGGAACG [G44A G56C C62U], the yeast fitness worked out at 0.695.

Consider GUUCCGUUGGCGUAAUGGUAACGCGUCUCCCUCCUAAGGAGAUGACUGCGGGUUCGAGUGCCGUACGGAACG [A43U C60G], for which the yeast fitness was determined as 0.655.

On to GUUCCGUUGGCGUAAUGGUAACGCGUCUCCCUCCUAAGGAGAAAACUGCGGGUUCGAGUGCCGUACGGAACG [G44A C60G], for which the yeast fitness was 0.667.

With GUUCCGUUGGCGUAAUGGUAACGCGUCUCCCUCCUAAGGAGAUGACUGGGGGUUCGAGUCUCGUACGGAACG [A43U C49G C61U], the yeast fitness was not above 0.5.

Consider GUUCCGUUGGCGUAAUGGUAACGCGUCUCCCUCCUAAGGAGAUGACUACGGGUUCGAGUCCCGCACGGAACG [A43U G48A U64C], for which the yeast fitness came to 0.751.

Take GUUCCGUUGGCGUAAUGGUAACGCGUCUCCCUCCUAAGGAGAUGACUCCGGGUCCGAGUACCGAACGGAACG [A43U G48C U54C C60A U64A]: the yeast fitness is not above 0.5.

Turning to GUUCCGUUGGCGUAAUGGUAACGCGUCUCCCUCCUAAGGAGAAAAGUGCGGGUUCGAGUCCCGUACGGAACG [G44A C46G], the yeast fitness came to 0.928.

As for GUUCCGUUGGCGUAAUGGUAACGCGUCUCCCUCCUAAGGAGAAAAAUGCGGGUUCGAGUCCCGUACGGAACG [G44A C46A], the yeast fitness is 0.835.

For the variant GUUCCGUUGGCGUAAUGGUAACGCGUCUCCCUCCUAAGGAGAUGACGGCGGGGUCGAGUCCCGUACGGUACG [A43U U47G U53G A69U], the yeast fitness is not above 0.5.

For the variant GUUCCGUUGGCGUAAUGGUAACGCGUCUCCCUCCUAAGGAGAAAACUGCGGGUUCGAGUCCCGUCCGGAACG [G44A A65C], the yeast fitness came out at 1.05.

For GUUCCGUUGGCGUAAUGGUAACGCGUCUCCCUCCUAAGGAGAAAACUGCGGGUUCGAGUCCCGUUCGGAACG [G44A A65U], the yeast fitness was determined as 0.816.
